This note sets out measurements from the RNAGym collection of RNA variant scans (doi:10.1038/s41586-018-0170-7).

B1: tRNA (parent)
chain: GUUCCGUUGGCGUAAUGGUAACGCGUCUCCCUCCUAAGGAGAAGACUGCGGGUUCGAGUCCCGUACGGAACG

Variants of B1 are the subject of this data set. Nature of the data set: yeast fitness, log relative to wild type (ln ratio); higher = fitter; tRNA-Arg(CCU), competitive growth, 37 C, 1 M NaCl. A digest of the protocol: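 Variants were counted by 125 bp paired-end Illumina sequencing after pools of a combinatorial tRNA-Arg(CCU) library, held on a HIS3 centromeric plasmid in BY4742 lacking the chromosomal gene, grew ~6.5 generations (~26.5 h) in SC-HIS 1M NaCl at 37 °C. Each genotype's fitness is the natural log of its generations relative to the wild type's. Generations were OD-scaled log2 output/input frequencies, inverse-variance weighted over replicates.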
With AUUCCGUUGGCGUAAUGGUAACGCGUUUCCCUCCUAAGGAGAAGAUUGCGGGUUCGAGUCCCGUACGGAUUG [G1A C27U C46U A70U C71U], the “yeast fitness (ln)” value is -0.178.

For the variant GUUCCGUUGGCGUAAUGGUAACGCGUUUCCCUCCUAAGGAGAAGAUUGCGGGUUCGAGUCCCGUAAGGAGCG [C27U C46U C66A A70G], the “yeast fitness (ln)” value was -0.0605.

As to GUUCCGUUGGCGUAAUGGUAACGCGUCUCCCUCCUAAGGAGAAGAUUGCGGGUUCGAGUCCCGUAAGGGGUG [C46U C66A A69G A70G C71U], the “yeast fitness (ln)” value is -0.0571.

Turning to GCUCCAUUGGCGUAAUGGUAACGCGUUUCCCUCCUAAGGAGACGACUGCGGGUUCGAGUCCCGUACGGAGCG [U2C G6A C27U A43C A70G], the “yeast fitness (ln)” value is -0.153.

Consider AUUCCGUUGGCGUAAUGGUAACGCGUCUCCCUCCUAAGGAGACGAUUGCGGGUUCGAGUCCCGUAUGGGUUG [G1A A43C C46U C66U A69G A70U C71U], for which the “yeast fitness (ln)” value is -0.469.

For GCUCCGUUGGCGUAAUGGUAACGCGUCUCCCUCCUAAGGAGAAGACUGCGGGUUCGAGUCCCGUAAGGGUUG [U2C C66A A69G A70U C71U], the “yeast fitness (ln)” value is -0.496.

As to GUUCCUUUGGCGUAAUGGUAACGCGUUUCCCUCCUAAGGAGACGAUUGCGGGUUCGAGUCCCGUAAGGGAUG [G6U C27U A43C C46U C66A A69G C71U], the “yeast fitness (ln)” value is -0.439.

As for AUUCCGUUGGCGUAAUGGUAACGCGUUUCCCUCCUAAGGAGACGACUGCGGGUUCGAGUCCCGUAAGGAAUG [G1A C27U A43C C66A C71U], the “yeast fitness (ln)” value was -0.277.

GUUCCAUUGGCGUAAUGGUAACGCGUUUCCCUCCUAAGGAGAAGACUGCGGGUUCGAGUCCCGUACGGAUUG [G6A C27U A70U C71U]: the “yeast fitness (ln)” value is -0.227.

In the case of AUUCCAUUGGCGUAAUGGUAACGCGUUUCCCUCCUAAGGAGACGAUUGCGGGUUCGAGUCCCGUAUGGGAUG [G1A G6A C27U A43C C46U C66U A69G C71U], the “yeast fitness (ln)” value was -0.499.

With AUUCCUUUGGCGUAAUGGUAACGCGUCUCCCUCCUAAGGAGACGAUUGCGGGUUCGAGUCCCGUACGGAUUG [G1A G6U A43C C46U A70U C71U], the “yeast fitness (ln)” value is -0.297.

As to GCUCCAUUGGCGUAAUGGUAACGCGUCUCCCUCCUAAGGAGAAGACUGCGGGUUCGAGUCCCGUAAGGAUCG [U2C G6A C66A A70U], the “yeast fitness (ln)” value is -0.094.

Consider AGUCCAUUGGCGUAAUGGUAACGCGUCUCCCUCCUAAGGAGAAGAUUGCGGGUUCGAGUCCCGUACGGAACG [G1A U2G G6A C46U], for which the “yeast fitness (ln)” value was -0.0789.

For AUUCCGUUGGCGUAAUGGUAACGCGUCUCCCUCCUAAGGAGACGACUGCGGGUUCGAGUCCCGUAUGGGGUG [G1A A43C C66U A69G A70G C71U], the “yeast fitness (ln)” value was -0.293.

Take AUUCCGUUGGCGUAAUGGUAACGCGUUUCCCUCCUAAGGAGAAGAUUGCGGGUUCGAGUCCCGUACGGAACG [G1A C27U C46U]: the “yeast fitness (ln)” value is -0.0938.

GUUCCUUUGGCGUAAUGGUAACGCGUUUCCCUCCUAAGGAGACGAUUGCGGGUUCGAGUCCCGUACGGAACG [G6U C27U A43C C46U]: the “yeast fitness (ln)” value is -0.155.

Turning to AGUCCAUUGGCGUAAUGGUAACGCGUUUCCCUCCUAAGGAGACGACUGCGGGUUCGAGUCCCGUACGGAUCG [G1A U2G G6A C27U A43C A70U], the “yeast fitness (ln)” value is -0.26.

As to GCUCCUUUGGCGUAAUGGUAACGCGUUUCCCUCCUAAGGAGAAGAUUGCGGGUUCGAGUCCCGUACGGGAUG [U2C G6U C27U C46U A69G C71U], the “yeast fitness (ln)” value is -0.232.

For GGUCCUUUGGCGUAAUGGUAACGCGUUUCCCUCCUAAGGAGAAGAUUGCGGGUUCGAGUCCCGUAUGGGGUG [U2G G6U C27U C46U C66U A69G A70G C71U], the “yeast fitness (ln)” value was -0.356.

With GGUCCGUUGGCGUAAUGGUAACGCGUCUCCCUCCUAAGGAGACGAUUGCGGGUUCGAGUCCCGUAAGGAACG [U2G A43C C46U C66A], the “yeast fitness (ln)” value was -0.101.

On to AUUCCGUUGGCGUAAUGGUAACGCGUUUCCCUCCUAAGGAGACGAUUGCGGGUUCGAGUCCCGUAUGGGUUG [G1A C27U A43C C46U C66U A69G A70U C71U], for which the “yeast fitness (ln)” value is -0.448.

With GUUCCGUUGGCGUAAUGGUAACGCGUUUCCCUCCUAAGGAGAAGACUGCGGGUUCGAGUCCCGUAAGGAGCG [C27U C66A A70G], the “yeast fitness (ln)” value is -0.0873.

Consider GCUCCGUUGGCGUAAUGGUAACGCGUCUCCCUCCUAAGGAGACGAUUGCGGGUUCGAGUCCCGUAAGGGGCG [U2C A43C C46U C66A A69G A70G], for which the “yeast fitness (ln)” value was -0.15.

On to GCUCCAUUGGCGUAAUGGUAACGCGUCUCCCUCCUAAGGAGACGACUGCGGGUUCGAGUCCCGUAUGGAUCG [U2C G6A A43C C66U A70U], for which the “yeast fitness (ln)” value was -0.06.

Take GUUCCUUUGGCGUAAUGGUAACGCGUCUCCCUCCUAAGGAGAAGACUGCGGGUUCGAGUCCCGUAAGGAGCG [G6U C66A A70G]: the “yeast fitness (ln)” value is -0.0102.

Consider GGUCCAUUGGCGUAAUGGUAACGCGUCUCCCUCCUAAGGAGAAGAUUGCGGGUUCGAGUCCCGUAUGGGUCG [U2G G6A C46U C66U A69G A70U], for which the “yeast fitness (ln)” value was -0.00305.

Regarding AUUCCUUUGGCGUAAUGGUAACGCGUUUCCCUCCUAAGGAGACGACUGCGGGUUCGAGUCCCGUAAGGGUUG [G1A G6U C27U A43C C66A A69G A70U C71U], the “yeast fitness (ln)” value was -0.281.

For AUUCCAUUGGCGUAAUGGUAACGCGUUUCCCUCCUAAGGAGAAGACUGCGGGUUCGAGUCCCGUAAGGAUUG [G1A G6A C27U C66A A70U C71U], the “yeast fitness (ln)” value is -0.292.

For ACUCCGUUGGCGUAAUGGUAACGCGUUUCCCUCCUAAGGAGACGAUUGCGGGUUCGAGUCCCGUAUGGAAUG [G1A U2C C27U A43C C46U C66U C71U], the “yeast fitness (ln)” value was -0.241.

As for GCUCCUUUGGCGUAAUGGUAACGCGUUUCCCUCCUAAGGAGACGACUGCGGGUUCGAGUCCCGUAAGGAUCG [U2C G6U C27U A43C C66A A70U], the “yeast fitness (ln)” value is -0.167.

On to GCUCCUUUGGCGUAAUGGUAACGCGUUUCCCUCCUAAGGAGACGACUGCGGGUUCGAGUCCCGUAAGGAGCG [U2C G6U C27U A43C C66A A70G], for which the “yeast fitness (ln)” value is -0.0266.

As to ACUCCGUUGGCGUAAUGGUAACGCGUCUCCCUCCUAAGGAGAAGAUUGCGGGUUCGAGUCCCGUAUGGAUUG [G1A U2C C46U C66U A70U C71U], the “yeast fitness (ln)” value is -0.175.

GCUCCGUUGGCGUAAUGGUAACGCGUUUCCCUCCUAAGGAGACGAUUGCGGGUUCGAGUCCCGUAUGGAUUG [U2C C27U A43C C46U C66U A70U C71U]: the “yeast fitness (ln)” value is -0.324.

With GCUCCUUUGGCGUAAUGGUAACGCGUUUCCCUCCUAAGGAGACGACUGCGGGUUCGAGUCCCGUAAGGGGUG [U2C G6U C27U A43C C66A A69G A70G C71U], the “yeast fitness (ln)” value is -0.431.

For AUUCCGUUGGCGUAAUGGUAACGCGUCUCCCUCCUAAGGAGAAGACUGCGGGUUCGAGUCCCGUACGGGUUG [G1A A69G A70U C71U], the “yeast fitness (ln)” value was -0.44.

As to ACUCCAUUGGCGUAAUGGUAACGCGUCUCCCUCCUAAGGAGAAGAUUGCGGGUUCGAGUCCCGUACGGGGUG [G1A U2C G6A C46U A69G A70G C71U], the “yeast fitness (ln)” value is -0.0541.

For GUUCCGUUGGCGUAAUGGUAACGCGUUUCCCUCCUAAGGAGACGAUUGCGGGUUCGAGUCCCGUACGGGACG [C27U A43C C46U A69G], the “yeast fitness (ln)” value was -0.0156.

For the variant GGUCCUUUGGCGUAAUGGUAACGCGUCUCCCUCCUAAGGAGAAGACUGCGGGUUCGAGUCCCGUACGGAAUG [U2G G6U C71U], the “yeast fitness (ln)” value is -0.173.
